From ChEMBL document CHEMBL1649111, “Restoration of susceptibility of intracellular methicillin-resistant Staphylococcus aureus to beta-lactams: comparison of strains, cells, and antibiotics” (Antimicrob Agents Chemother, 2008) come the findings set out here.

Series [1] deals with Staphylococcus aureus. Briefly: Antimicrobial activity against hospital acquired methicillin-resistant Staphylococcus aureus ATCC 33591 infected in human THP-1 cells assessed as decrease in bacterial count from original inoculum at high compound concentration after 24 hrs at pH 5.5. The series is classed as functional. The method, boiled down:
(§1)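 Bacteria phagocytosed by unactivated human THP-1 macrophages, then incubated 24 h with extracellular antibiotic at about 0.01× to 100× the pH 5.5 broth MIC. CFU per mg cell protein counted against the original inoculum, n = 3. A Hill-equation fit (slope factor 1) gave Emin and Emax, extrapolated to infinitely low and high concentration, and EC50. Static concentration was graphically interpolated.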

The subject of series [2] is Staphylococcus aureus. Briefly: Antimicrobial activity against hospital acquired methicillin-resistant Staphylococcus aureus ATCC 33591 infected in human THP-1 cells assessed as decrease in bacterial growth after 24 hrs at pH 5.5. The series is classed as functional, organism-based. As to conditions: ATCC 33591, THP-1, 24 h. The method, boiled down: as §1
Series [3] has as its system Staphylococcus aureus. Briefly: Antimicrobial activity against Panton-valentine leukocidin positive community acquired methicillin-resistant Staphylococcus aureus NRS192 obtained from patient with pneumonia and septic arthritis infected in human THP-1 cells assessed as decrease in bacterial count from original inoculum at high compound concentration after 24 hrs at pH 5.5. The series is classed as functional. In a few lines:
as §1

Series [4] relates to Staphylococcus aureus. The series is described as follows: Bacteriostatic activity against hospital acquired methicillin-resistant and vancomycin-intermediate Staphylococcus aureus VRS2 infected in human THP-1 cells assessed as decrease in bacterial growth after 24 hrs at pH 5.5. Format: functional. The method, boiled down: (§2)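 Human THP-1 macrophages infected with each S. aureus strain. Cloxacillin added extracellularly at about 0.01× to 100× the broth MIC measured at pH 5.5, with gentamicin 0.5 mg/liter to stop extracellular growth. Incubated 24 h. CFU counted per mg cell protein as change from the post-phagocytosis inoculum, n = 3. Emin, Emax and EC50 from a Hill fit; static concentration by graphical interpolation.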

Series [5] deals with Staphylococcus aureus. Briefly: Antimicrobial activity against hospital acquired methicillin-resistant and vancomycin-intermediate Staphylococcus aureus NRS126 obtained from patient with bloodstream infection by broth microdilution method at pH 5.5. The series is classed as functional.
The test system of series [6] is Staphylococcus aureus. Briefly: Antimicrobial activity against hospital acquired methicillin-resistant Staphylococcus aureus HMC546 infected in human THP-1 cells assessed as increase in bacterial count from original inoculum at low compound concentration after 24 hrs at pH 5.5. The series is classed as functional. In a few lines:
as §1

For series [7], the system named is Staphylococcus aureus. Briefly: Antimicrobial activity against beta-lactamase negative methicillin-susceptible Staphylococcus aureus ATCC 25923 infected in human THP-1 cells assessed as decrease in bacterial count from original inoculum at high compound concentration after 24 hrs at pH 5.5. The series is classed as functional. In a few lines: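 MSSA ATCC 25923 phagocytized by unactivated THP-1 macrophages; extracellular antibiotic from about 0.01× to 100× the broth MIC at pH 5.5, with gentamicin 0.5 mg/liter to block extracellular growth. CFU per mg cell protein counted at 24 h vs. original inoculum (n = 3). A Hill equation (slope factor 1) gives Emin/Emax, extrapolated to infinitely low/high concentration. Static concentration is read by graphical interpolation.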

Series [8] relates to Staphylococcus aureus. Briefly: Antimicrobial activity against hospital acquired methicillin-resistant Staphylococcus aureus N4120210 obtained from urinary tract infection of patient infected in human THP-1 cells assessed as decrease in bacterial growth after 24 hrs at pH 5.5. Conditions: N4120210, THP-1, Urine. Format: functional, organism-based. In a few lines:
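THP-1 macrophages were infected, then incubated 24 h with cloxacillin at extracellular concentrations from about 0.01× to 100× the MIC measured in broth at pH 5.5, with gentamicin 0.5 mg/liter to block extracellular growth. CFU per mg cell protein were counted as change from the original inoculum (n = 3). A Hill-equation fit gave Emax, EC50 (multiples of MIC) and static concentration.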

Series [9] has as its system Staphylococcus aureus. Briefly: Antimicrobial activity against intracellular beta-lactamase negative methicillin-susceptible Staphylococcus aureus ATCC 25923 infected in human Calu3 cells assessed as decrease in bacterial growth after 24 hrs at pH 7.4. Conditions: ATCC 25923, Calu-3, 24 h. Format: functional, organism-based. The method, boiled down: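 Calu-3 bronchial epithelial cells, grown in uncoated flasks, were infected with 5 × 10⁷ to 1 × 10⁸ bacteria/ml for 2 h, giving 1.5 × 10⁶ to 3.0 × 10⁶ CFU/mg protein after phagocytosis. Cells were then exposed 24 h to a range of cloxacillin concentrations (mg/liter). CFU change per mg protein was measured (n = 3). A Hill fit with slope 1 gave Emax and EC50, and the static concentration was interpolated.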

The subject of series [10] is Staphylococcus aureus. Briefly: Antimicrobial activity against intracellular hospital acquired methicillin-resistant Staphylococcus aureus ATCC 33591 activated infected in human THP-1 cells assessed as decrease in bacterial growth after 24 hrs at pH 7.4. Format: functional, organism-based. As to conditions: ATCC 33591, THP-1, 24 h. The method, boiled down:
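THP-1 cells activated by 24-h culture with phorbol myristate acetate 2 mg/liter, then infected like unactivated THP-1. Cloxacillin dose range in mg/liter for 24 h. CFU per mg cell protein relative to the original inoculum, n = 3. Emin and Emax extrapolated from a Hill fit (slope 1), with EC50 as total drug; static concentration by graphical interpolation.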

In series [11] the test system is Staphylococcus aureus. The series is described as follows: Antimicrobial activity against intracellular hospital acquired methicillin-resistant Staphylococcus aureus ATCC 33591 infected in human keratinocytes assessed as increase in bacterial count from original inoculum at low compound concentration after 24 hrs at pH 7.4. Format: functional. In a few lines:
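Primary human skin keratinocytes or Calu-3 bronchial epithelial cells, given an inoculum of 5 × 10⁷ to 1 × 10⁸ bacteria/ml and 2 h for internalization. Post-phagocytosis load 1.5 × 10⁶ to 3.0 × 10⁶ CFU per mg cell protein. Cloxacillin dose range in mg/liter for 24 h, n = 3. Hill-derived Emin, Emax and EC50; static concentration interpolated.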

Series [12] is described as follows: Chemical stability of the compound assessed as compound remaining after 24 hrs in PBS buffer by HPLC analysis at pH 7.4. Format: physicochemical. As to conditions: read-out: Activity. In a few lines: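 Drug at 50 mg/liter initial concentration incubated 24 h at 37°C in buffered medium at pH 7.4 or 5.5. Remaining drug measured by HPLC signal disappearance; mobile phase 25 mM phosphate buffer pH 6.7 with acetonitrile (75:25).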

Series [13] concerns Staphylococcus aureus. Briefly: Bacteriostatic activity against hospital acquired methicillin-resistant and vancomycin-intermediate Staphylococcus aureus NRS18 infected in human THP-1 cells assessed as decrease in bacterial growth after 24 hrs at pH 5.5. The series is classed as functional. The method, boiled down:
as §2

In series [14] the test system is Staphylococcus aureus. Briefly: Antimicrobial activity against intracellular beta-lactamase negative methicillin-susceptible Staphylococcus aureus ATCC 25923 infected in human keratinocytes assessed as decrease in bacterial count from original inoculum at high compound concentration after 24 hrs at pH 7.4. The series is classed as functional. The method, boiled down: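 Primary human skin keratinocytes or Calu-3 bronchial epithelial cells infected with MSSA ATCC 25923 at 5 × 10⁷ to 1 × 10⁸ bacteria/ml, 2 h internalization. Postphagocytosis inoculum 1.5 × 10⁶ to 3.0 × 10⁶ CFU/mg protein. Cloxacillin concentration range for 24 h; CFU/mg protein change vs. inoculum (n = 3). Hill fit gives Emin/Emax; static concentration by graphical interpolation.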

Series [15] has as its system Staphylococcus aureus. The series is described as follows: Antimicrobial activity against hospital acquired methicillin-resistant Staphylococcus aureus N4120032 obtained from wound infection of patient by broth microdilution method at pH 5.5. Format: functional. On the technique in general: Broth dilution looks for growth in wells or tubes with falling amounts of substance.

Series [16] deals with Staphylococcus aureus. The series is described as follows: Antimicrobial activity against Panton-valentine leukocidin positive community acquired methicillin-resistant Staphylococcus aureus N4042228 by broth microdilution method at pH 5.5. The series is classed as functional.
For series [17], the system named is Staphylococcus aureus. Briefly: Antimicrobial activity against hospital acquired methicillin-resistant Staphylococcus aureus ATCC 33591 infected in human THP-1 cells assessed as increase in bacterial count from original inoculum at low compound concentration after 24 hrs at pH 5.5. The series is classed as functional. In a few lines:
as §1

In brackets after ≈: the same amount, converted by molar mass.

For the compound `Cc1onc(-c2ccccc2Cl)c1C(=O)N[C@@H]1C(=O)N2[C@@H]1SC(C)(C)[C@@H]2C(=O)O` [CLOXACILLIN], the log10cfu in the series with Staphylococcus aureus [1] was determined as 0.55; with Staphylococcus aureus [3], 0.68; with Staphylococcus aureus [6], 2.06; with Staphylococcus aureus [7], 0.77; in the series with Staphylococcus aureus [11], 2.06; in the series with Staphylococcus aureus [14] it was 0.95. The log10cfu in the series on Staphylococcus aureus [17] stood at 2.27. The EC50 in the series on Staphylococcus aureus [2] turned out to be 4.25 ×MIC; in the series on Staphylococcus aureus [8], 8.51 ×MIC; in the series with Staphylococcus aureus [9], 0.52 µg/mL (≈ 1.19 µM); in the series on Staphylococcus aureus [10] it was 0.32 µg/mL (≈ 0.734 µM). Further, the Activity with Staphylococcus aureus [4] came out at 8.12 mg/L; in the series with Staphylococcus aureus [13], 14.1 ×MIC. The MIC was 0.06 µg/mL (≈ 0.138 µM) with Staphylococcus aureus [5], 0.06 µg/mL (≈ 0.138 µM) in the series with Staphylococcus aureus [15] and 0.03 µg/mL (≈ 0.0688 µM) in the series on Staphylococcus aureus [16]. The remaining at 24 h in series [12] amounted to 97.8%.

By MIC is commonly meant the least concentration at which growth counts as inhibited.
